Here are results for 1 substance from publication PMC4094378 (European journal of medicinal chemistry, 2014).

The subject of one assay is HT-29 cells. Kind of assay: Cell growth inhibitory activity. It counts as cell-based, human. The following applies: read-out: IC50 HT-29; 72 h, MTT; mean ± SE. In outline:
(§1)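 Jurkat, CEM and SEM cells were grown in RPMI-1640, and HeLa, MCF-7, HT-29 and LoVo in DMEM, each with 10% FBS and penicillin/streptomycin. Wells got 8 × 10^3 cells and were preincubated 18 h at 37 °C in 5% CO2. Test compound from a 10 mM DMSO stock was diluted in medium (final DMSO ≤0.25%) and applied for 72 h. Read-out was MTT. IC50 is the concentration giving 50% inhibition of proliferation, from dose–response curves of ≥3 independent experiments, mean ± SE.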

Assay [1] relates to panel of seven human cancer cell lines. Kind of assay: Antiproliferative activity across the panel of seven cancer cell lines. It is filed as cell-based. The following applies: 4′-methoxy replaced by 4′-ethoxy. In outline: as §1
In the next assay the test system is CEM cells. Kind of assay: Cell growth inhibitory activity. As to conditions: read-out: IC50 CEM; 72 h, MTT; mean ± SE. It counts as cell-based, human. The essentials: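 Human T-cell leukemia cells grown in RPMI-1640 with 10% FBS, penicillin G 115 units/mL and streptomycin 115 μg/mL. 8 × 10^3 cells/well were preincubated 18 h at 37 °C, 5% CO2, then exposed to graded compound concentrations in complete medium from 10 mM DMSO stocks (final DMSO ≤0.25%) for 72 h at 37 °C. Viability was read by MTT, and IC50 is the concentration inhibiting proliferation by 50%.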

Another assay has as its system HeLa cells. As to the kind of experiment: Cell growth inhibitory activity. It counts as cell-based, human. As to conditions: read-out: IC50 HeLa; 72 h, MTT; mean ± SE. The essentials:
as §1

A further assay concerns MCF-7 cells. Kind of assay: Cell growth inhibitory activity. It counts as cell-based, human. The following applies: read-out: IC50 MCF-7; 72 h, MTT; mean ± SE. In outline: as §1
For a further assay, the system named is LoVo cells. As to the kind of experiment: Cell growth inhibitory activity. It counts as cell-based, human. As to conditions: read-out: IC50 LoVo; 72 h, MTT; mean ± SE. In outline: as §1
In a further assay the test system is Jurkat cells. Kind of assay: Cell growth inhibitory activity. The following applies: read-out: IC50 Jurkat; 72 h, MTT; mean ± SE. It counts as cell-based, human. The essentials: as §1
The subject of a further assay is SEM cells. As to the kind of experiment: Cell growth inhibitory activity. It counts as cell-based, human. As to conditions: read-out: IC50 SEM; 72 h, MTT; mean ± SE. In outline:
as §1

By IC50 is commonly meant the concentration that gives 50% inhibition. For “2-Bromo-N-(4-{(1E)-3-oxo-3-[(4-ethoxyphenyl)amino] prop-1-en-1-yl}phenyl)-acrylamide [4j]”, the IC50 with HT-29 cells was 3.4 ± 0.3 µM; in the assay with CEM cells, 0.098 ± 0.033 µM; with HeLa cells, 2 ± 0.13 µM; with MCF-7 cells, 5.5 ± 1 µM; with LoVo cells, 0.85 ± 0.03 µM; in the assay on Jurkat cells, 0.93 ± 0.12 µM. Further, the IC50 in the assay with SEM cells is 0.18 ± 0.04 µM. Moreover, in assay [1], the “fold reduction in activity vs 4i” value is 2–4 fold.
